# Assay results reported in ChEMBL document CHEMBL3808298, “The combination of quinazoline and chalcone moieties leads to novel potent heterodimeric modulators of breast cancer resistance protein (BCRP/ABCG2)” (Eur J Med Chem, 2016).
# Active and inactive are the calls of the source. The calls are words filed in the database; no cut-off is given here.
# Assays:
# [1] = biological target: T1, Broad substrate specificity ATP-binding cassette transporter ABCG2 (Homo sapiens, UniProt Q9UNQ0); test: Inhibition of human C-terminal GFP-tagged ABCG2 expressed in MDCK2 cells using pheophorbide A as substrate preincubated for 20 mins followed by substrate addition measured after 120 mins by flow cytometry; type: cell-based, MDCK-II
# T1 sequence (Q9UNQ0 whole entry): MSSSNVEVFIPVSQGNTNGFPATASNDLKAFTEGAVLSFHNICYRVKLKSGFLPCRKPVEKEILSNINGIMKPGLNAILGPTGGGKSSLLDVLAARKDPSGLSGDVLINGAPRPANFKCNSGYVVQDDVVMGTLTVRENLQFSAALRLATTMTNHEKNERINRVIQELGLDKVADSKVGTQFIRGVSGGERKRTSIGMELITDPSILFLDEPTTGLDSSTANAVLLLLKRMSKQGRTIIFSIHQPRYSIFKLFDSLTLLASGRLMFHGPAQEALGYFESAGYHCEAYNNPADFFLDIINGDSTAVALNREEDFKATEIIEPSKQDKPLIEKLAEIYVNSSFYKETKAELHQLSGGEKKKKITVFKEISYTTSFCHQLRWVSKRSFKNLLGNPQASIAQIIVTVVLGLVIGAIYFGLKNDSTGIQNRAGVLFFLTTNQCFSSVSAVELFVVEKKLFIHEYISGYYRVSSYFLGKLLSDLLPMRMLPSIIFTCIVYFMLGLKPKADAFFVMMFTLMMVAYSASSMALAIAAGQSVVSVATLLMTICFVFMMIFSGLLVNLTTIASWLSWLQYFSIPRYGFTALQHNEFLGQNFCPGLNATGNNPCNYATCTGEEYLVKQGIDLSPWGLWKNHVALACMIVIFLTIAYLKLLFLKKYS
# Outline: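 MDCK II BCRP cells, about 45,000/well in KHB, preincubated with compound for 20 min at 37 °C, 5% CO2. Pheophorbide A added (5 µM solution), then 120 min to steady state. Flow cytometry: excitation 488 nm, emission >670 nm (FL3); GFP in FL1. IC50 from 4-parameter logistic fit; duplicates.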
# [2] = biological target: T1, Broad substrate specificity ATP-binding cassette transporter ABCG2; test: Inhibition of vanadate-sensitive ATPase activity of recombinant human ABCG2 expressed in baculovirus infected Sf9 cell membrane assessed as decrease in inorganic phosphate production at 1 uM after 20 mins by colorimetry; details: sf9, 20 min
# Outline: (§1)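 Sf9 membranes from cells infected with baculovirus carrying human wild-type ABCG2, cholesterol-loaded; protein by BCA. Buffer: 40 mM MOPS-Tris pH 7.0, 50 mM KCl, 2 mM DTT, 500 µM EGTA-Tris, 5 mM azide, 1 mM ouabain, 10 µg protein. Reaction started with 3.3 mM MgATP, 20 min at 37 °C. Basal activity with 1 mM orthovanadate; 1 µM quercetin and 1 µM Ko143 as references. Pi by molybdate/ascorbate at 880 nm against K2HPO4 standard; triplicates.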
# [3] = biological target: ATP-dependent translocase ABCB1 (Homo sapiens, UniProt P08183); test: Inhibition of ABCB1 in human A2780/ADR cells incubated for 30 mins measured up to 3600 secs with time intervals of 60 secs by calcein accumulation assay; type: cell-based
# Sequence of ATP-dependent translocase ABCB1 (P08183 whole entry): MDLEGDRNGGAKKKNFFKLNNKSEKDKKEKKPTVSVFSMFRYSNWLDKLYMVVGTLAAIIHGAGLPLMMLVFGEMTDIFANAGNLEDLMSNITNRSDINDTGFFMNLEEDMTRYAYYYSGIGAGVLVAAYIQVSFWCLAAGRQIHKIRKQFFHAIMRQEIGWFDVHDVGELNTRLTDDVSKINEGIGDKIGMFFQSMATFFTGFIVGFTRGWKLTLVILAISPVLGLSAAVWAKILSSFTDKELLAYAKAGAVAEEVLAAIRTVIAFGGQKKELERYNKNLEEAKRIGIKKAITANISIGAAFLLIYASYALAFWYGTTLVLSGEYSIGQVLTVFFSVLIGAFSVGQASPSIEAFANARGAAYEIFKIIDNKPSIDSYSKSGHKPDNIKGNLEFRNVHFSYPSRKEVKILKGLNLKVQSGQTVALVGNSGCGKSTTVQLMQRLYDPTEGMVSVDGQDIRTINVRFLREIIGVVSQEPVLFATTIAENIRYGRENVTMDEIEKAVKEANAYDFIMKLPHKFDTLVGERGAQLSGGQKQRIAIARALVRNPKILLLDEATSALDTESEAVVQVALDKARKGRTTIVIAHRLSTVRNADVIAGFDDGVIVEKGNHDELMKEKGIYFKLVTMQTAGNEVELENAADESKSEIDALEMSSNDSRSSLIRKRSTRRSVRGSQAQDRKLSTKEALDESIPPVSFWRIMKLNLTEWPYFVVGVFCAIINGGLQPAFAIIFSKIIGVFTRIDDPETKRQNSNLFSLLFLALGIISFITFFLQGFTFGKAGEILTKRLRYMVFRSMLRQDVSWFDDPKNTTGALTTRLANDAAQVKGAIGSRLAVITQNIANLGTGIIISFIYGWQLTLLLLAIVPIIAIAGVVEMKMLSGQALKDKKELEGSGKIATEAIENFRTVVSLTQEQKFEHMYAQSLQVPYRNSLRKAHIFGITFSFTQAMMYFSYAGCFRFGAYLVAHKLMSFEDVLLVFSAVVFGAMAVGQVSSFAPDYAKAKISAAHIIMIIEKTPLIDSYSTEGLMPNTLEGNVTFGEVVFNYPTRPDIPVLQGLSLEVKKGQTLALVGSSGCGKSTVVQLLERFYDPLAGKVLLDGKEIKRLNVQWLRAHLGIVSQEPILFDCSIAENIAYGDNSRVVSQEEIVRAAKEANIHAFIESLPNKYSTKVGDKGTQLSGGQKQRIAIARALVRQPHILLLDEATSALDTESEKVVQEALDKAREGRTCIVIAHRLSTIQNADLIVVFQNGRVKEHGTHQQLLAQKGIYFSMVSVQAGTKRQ
# [4] = biological target: ABCB1 (P-glycoprotein) (Homo sapiens, UniProt P08183); test: Inhibition of ABCB1 in human A2780/ADR cells at 10 uM incubated for 30 mins measured up to 3600 secs with time intervals of 60 secs by calcein accumulation assay relative to cyclosporine A; type: cell-based; details: probe calcein, read-out: Imax
# Sequence of ABCB1 (P-glycoprotein) (Homo sapiens, UniProt P08183) (P08183 whole entry): as above
# Outline: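 A2780adr cells, about 30,000/well, preincubated with compound for 30 min. Calcein AM then added (1.25 µM solution); fluorescence (ex 485/em 520 nm) read every 60 s to 3600 s at 37 °C. […] IC50 by four-parameter logistic fit, variable slope.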
# [5] = Cytotoxicity against MDCK2 cells assessed as reduction in cell viability after 72 hrs by MTT assay; type: cell-based, Canis lupus familiaris, MDCK-II; details: dog
# Outline: (§2)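 Seeding 3 x 10³ cells/well, 6 h attachment at 37 °C, 5% CO2, then compound for 72 h. Controls: 10% DMSO (positive), medium (negative). MTT 5 mg/ml stock for 1 h; formazan in DMSO; A570, background 690 nm. Normalized to control; GI50 from variable-slope sigmoidal fit.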
# [6] = Cytotoxicity against MDCK2 cells expressing human C-terminal GFP-tagged ABCG2 assessed as reduction in cell viability after 72 hrs by MTT assay; type: ADME, cell-based, Canis lupus familiaris, MDCK-II; details: dog; outline: as §2
# [7] = test system: ABCG2; test: Therapeutic ratio of GI50 for MDCK2 cells expressing human C-terminal GFP-tagged ABCG2 to IC50 for human C-terminal GFP-tagged ABCG2 expressed in MDCK2 cells; type: ADME, cell-based; details: dog, read-out: TI
# Outline: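 Ratio of GI50 from a 72 h MTT assay in MDCK II BCRP cells to IC50 from the pheophorbide A assay in the same cells.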
# [8] = Cytotoxicity against human A2780/ADR cells overexpressing ABCB1 assessed as reduction in cell viability after 72 hrs by MTT assay; type: ADME, cell-based
# Outline: (§3)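 MTT assay in A2780 and ABCB1-overexpressing doxorubicin-resistant A2780adr cells; A2780adr given 1 μM doxorubicin for one passage every 10 passages. 8 x 10³ cells/well, 6 h attachment, 72 h compound exposure at 37 °C, 5% CO2. MTT 1 h, DMSO solubilization, A570 with 690 nm background. Normalized data; GI50 by variable-Hill-slope sigmoidal regression.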
# [9] = Cytotoxicity against human A2780 cells assessed as reduction in cell viability after 72 hrs by MTT assay; type: cell-based; outline: as §3
# [10] = test system: ABCB1 (P-glycoprotein); test: Therapeutic ratio of GI50 for human A2780/ADR cells overexpressing ABCB1 to IC50 for ABCB1 in human A2780/ADR cells; type: ADME, cell-based; details: read-out: TI
# [11] = Cytotoxicity against MDCK2 cells expressing human C-terminal GFP-tagged ABCG2 assessed as reduction in cell viability at 10 uM after 72 hrs by MTT assay; type: ADME, cell-based, Canis lupus familiaris; details: dog, mdck-ii
# [12] = Cytotoxicity against MDCK2 cells assessed as reduction in cell viability at 10 uM after 72 hrs by MTT assay; type: cell-based, Canis lupus familiaris; details: dog, mdck-ii
# [13] = test system: MDCK-II; test: Potentiation of SN-38-induced cytotoxicity in MDCK2 cells assessed as decrease in cell viability at 0.01 to 0.1 uM after 72 hrs by MTT assay; type: functional, cell-based; details: Canis lupus familiaris
# Outline: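 SN-38 dose-response curves in MDCK II BCRP cells (canine kidney line stably transfected with human ABCG2 C-terminally fused to GFP) and parental MDCK II wild-type cells. Modulator was present at a final 0.01 or 0.1 µM. Cells were seeded at 3 x 10³ per well, attached 6 h, then exposed 72 h. MTT was read at 570 nm minus 690 nm. Data were normalized and fitted with variable-slope sigmoidal regression.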
# [14] = biological target: T1, Broad substrate specificity ATP-binding cassette transporter ABCG2; test: Inhibition of vanadate-sensitive ATPase activity of recombinant human ABCG2 expressed in baculovirus infected Sf9 cell membrane assessed as decrease in inorganic phosphate production up to 1 uM after 20 mins by colorimetry; details: sf9, 20 min; outline: as §1
# [15] = biological target: T1, Broad substrate specificity ATP-binding cassette transporter ABCG2; test: Induction of vanadate-sensitive ATPase activity of recombinant human ABCG2 expressed in baculovirus infected Sf9 cell membrane assessed as increase in inorganic phosphate production at >1 uM after 20 mins by colorimetry; details: sf9, 20 min; outline: as §1
# [16] = test system: MCF7; test: Drug uptake in human MCF7 cells at 10 uM after 2 hrs by confocal laser scanning microscopic analysis; type: ADME, cell-based; details: mcf7, 2 h
# Outline: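 Parental MCF-7 cells, 1 x 10^5 seeded in dishes for 48 h to 50-60% confluence, then exposed to 10 µM compound for 2 h. Supernatant replaced with KHB; confocal imaging at 37 °C, excitation 405 nm, emission 425-475 nm.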
# [17] = biological target: T1, Broad substrate specificity ATP-binding cassette transporter ABCG2; test: Inhibition of ABCG2 in human MCF7/MX cells assessed as intracellular pheophorbide A accumulation at 10 uM after 2 hrs by confocal laser scanning microscopic analysis; type: cell-based
# Outline: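 MCF-7 MX cells (ABCG2-overexpressing; 0.1 µM mitoxantrone every 10 passages) incubated with pheophorbide A together with compound for 2 h. Imaged by confocal laser scanning microscopy at 37 °C after replacing the medium with KHB.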
# [18] = test system: MCF7; test: Drug uptake in human MCF7 cells up to 60 mins by fluorescence spectroscopic analysis; type: ADME, cell-based; details: mcf7, 1 h
# Outline: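 Parental MCF-7 cells, 1 x 10^6 per 4.5 ml KHB, incubated with compound for varying times […]. After a KHB wash, intracellular fluorescence was read in a fluorescence spectrometer.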
Compound,IC50 [1] [nM],IC50 [3] [nM],GI50 at 72 h [5] [nM],GI50 at 72 h [6] [nM],selectivity ratio [7],further results
COc1ccc(/C=C/C(=O)c2cccc(Nc3ncnc4cc(OC)c(OC)cc34)c2)cc1OC,1710,860,6140,11500,7,"inhibition (INH) [2]: Active; inhibition at 30 min, 10 µM [4]: 68%; GI50 at 72 h [8]: 1500 nM; GI50 at 72 h [9]: 1350 nM; selectivity ratio [10]: 2"
COc1cccc(/C=C/C(=O)c2cccc(Nc3nc(-c4ccccc4)nc4ccccc34)c2)c1,680,,,,,Activity [11]: Toxic; Activity [12]: Toxic
COc1cccc(/C=C/C(=O)c2ccc(Nc3ncnc4ccccc34)cc2)c1,680,5570,,,,Activity [11]: Toxic; Activity [12]: Toxic
COc1ccc(/C=C/C(=O)c2ccc(Nc3ncnc4cc(OC)c(OC)cc34)cc2)cc1OC,1230,,,,,inhibition (INH) [2]: Active
COc1ccc2c3c([nH]c2c1)[C@H](CC(C)C)N1C(=O)[C@H](CCC(=O)OC(C)(C)C)NC(=O)[C@@H]1C3,,,10900,11100,,Activity [13]: Active
COc1ccc(-c2nc(Nc3ccc(C(=O)/C=C/c4ccccc4)cc3)c3ccccc3n2)cc1OC,1090,,,,,
COc1ccc(/C=C/C(=O)c2ccc(Nc3nc(-c4ccccc4)nc4ccccc34)cc2)cc1,3550,,,,,
COc1ccc(/C=C/C(=O)c2cccc(Nc3nc(-c4ccccc4)nc4ccccc34)c2)cc1,970,,,,,
COc1ccc(/C=C/C(=O)c2cccc(Nc3ncnc4ccccc34)c2)cc1OC,1300,420,3420,5140,4,"inhibition at 30 min, 10 µM [4]: 66%; GI50 at 72 h [8]: 700 nM; GI50 at 72 h [9]: 650 nM; selectivity ratio [10]: 2"
COc1ccc(/C=C/C(=O)c2ccc(Nc3nc(-c4ccccc4)nc4ccccc34)cc2)cc1OC,290,18800,3460,4800,17,Activity [11]: Toxic; Activity [12]: Toxic
COc1cccc(/C=C/C(=O)c2cccc(Nc3nc(-c4ccc(OC)c(OC)c4)nc4ccccc34)c2)c1,310,8240,65500,84700,273,
COc1ccc(/C=C/C(=O)c2cccc(Nc3nc(-c4ccc(OC)c(OC)c4)nc4ccccc34)c2)cc1OC,600,480,12600,10900,18,"inhibition at 30 min, 10 µM [4]: 76%; GI50 at 72 h [8]: 1710 nM; GI50 at 72 h [9]: 1980 nM; selectivity ratio [10]: 4"
COc1cccc(/C=C/C(=O)c2ccc(Nc3ncnc4cc(OC)c(OC)cc34)cc2)c1,390,7550,,,,inhibition (INH) [2]: Active; inhibition (INH) [14]: Active; Activity [15]: Not Active
COc1ccc(/C=C/C(=O)c2cccc(Nc3ncnc4ccccc34)c2)cc1,890,7080,,,,
COc1ccc(/C=C/C(=O)c2cccc(Nc3nc(-c4ccccc4)nc4ccccc34)c2)cc1OC,460,,,,,
COc1ccc(/C=C/C(=O)c2ccc(Nc3nc(-c4ccc(OC)c(OC)c4)nc4ccccc34)cc2)cc1,3130,,,,,
COc1ccc(/C=C/C(=O)c2cccc(Nc3nc(-c4ccc(OC)c(OC)c4)nc4ccccc34)c2)cc1,210,1290,10300,13100,62,"inhibition at 30 min, 10 µM [4]: 70%; GI50 at 72 h [8]: 3250 nM; GI50 at 72 h [9]: 4390 nM; selectivity ratio [10]: 3"
COc1cccc(/C=C/C(=O)c2ccc(Nc3nc(-c4ccc(OC)c(OC)c4)nc4ccccc34)cc2)c1,360,14600,,,,
O=C(/C=C/c1ccccc1)c1ccc(Nc2nc(-c3ccccc3)nc3ccccc23)cc1,920,,,,,
COc1cccc(/C=C/C(=O)c2ccc(Nc3nc(-c4ccccc4)nc4ccccc34)cc2)c1,880,32100,,,,Activity [11]: Toxic; Activity [12]: Toxic
COc1ccc(/C=C/C(=O)c2cccc(Nc3ncnc4cc(OC)c(OC)cc34)c2)cc1,320,4150,16900,12700,40,inhibition (INH) [2]: Active
COc1ccc(/C=C/C(=O)c2ccc(Nc3ncnc4ccccc34)cc2)cc1OC,840,2340,,,,"inhibition at 30 min, 10 µM [4]: 61%; Drug uptake [16]: Active; inhibition (INH) [17]: Active; Drug uptake [18]: Active"
